Reference: ChEMBL document CHEMBL4706614, “Design, synthesis and biological evaluation of novel naphthoquinone-4-aminobenzensulfonamide/carboxamide derivatives as proteasome inhibitors” (Eur J Med Chem, 2021)
The source made the active and inactive calls. The rule behind the calls is not given here. Residues, ends and D or L forms follow the SMILES beside them. *: point of attachment. Cbz = O=C(OCc1ccccc1)*

Tests used:
[1] = target: Proteasome Macropain subunit (Homo sapiens) (UniProt P49721); test: Inhibition of trypsin-like activity 20S proteasome beta subunit 2 of human MCF7 cells using fluorogenic substrate Boc-LRR-AMC at 10 uM after 1 hr by fluorescence analysis relative to control; assay type: cell-based
Proteasome Macropain subunit (Homo sapiens), sequence (P49721 whole entry): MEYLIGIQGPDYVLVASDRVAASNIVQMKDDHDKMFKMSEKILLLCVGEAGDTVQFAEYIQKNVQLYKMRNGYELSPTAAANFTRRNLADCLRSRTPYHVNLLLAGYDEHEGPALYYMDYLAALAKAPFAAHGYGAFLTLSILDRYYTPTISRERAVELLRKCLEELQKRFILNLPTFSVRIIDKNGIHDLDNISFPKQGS
In short: (§1)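 Screen at 10 µM: MCF-7 lysates (sucrose/HEPES/MgCl2/EDTA buffer, 1 mM DTT) preincubated 10 min in 225 mM Tris pH 7.8, 7.5 mM MgOAc, 7.5 mM MgCl2, 45 mM KCl, 1 mM DTT; compound 1 h at 37 °C, then substrate 1 h at 37 °C; AMC release ex 360/em 460 nm versus DMSO; MG-132 positive control.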

[2] = target: T1, Proteasome component C5 (Homo sapiens) (UniProt P20618); test: Inhibition of caspase-like activity 20S proteasome beta subunit 1 of human MCF7 cells using fluorogenic substrate Z-LLE-AMC at 10 uM after 1 hr by fluorescence analysis relative to control; assay type: cell-based; in short: as §1
T1 sequence (whole entry): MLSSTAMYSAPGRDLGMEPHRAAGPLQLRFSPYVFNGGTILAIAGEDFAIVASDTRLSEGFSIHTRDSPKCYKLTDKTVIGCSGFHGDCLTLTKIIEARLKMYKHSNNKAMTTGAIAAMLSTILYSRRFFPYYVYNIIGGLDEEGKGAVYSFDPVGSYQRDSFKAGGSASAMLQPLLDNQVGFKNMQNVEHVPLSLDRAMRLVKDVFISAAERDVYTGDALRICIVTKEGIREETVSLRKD

[3] = target: T2, Proteasome Macropain subunit MB1 (Homo sapiens) (UniProt P28074); test: Inhibition of chymotrypsin-like activity 20S proteasome beta subunit 5 of human MCF7 cells using fluorogenic substrate Suc-LLVY-AMC at 10 uM after 1 hr by fluorescence analysis relative to control; assay type: cell-based; in short: as §1
T2 sequence (whole entry): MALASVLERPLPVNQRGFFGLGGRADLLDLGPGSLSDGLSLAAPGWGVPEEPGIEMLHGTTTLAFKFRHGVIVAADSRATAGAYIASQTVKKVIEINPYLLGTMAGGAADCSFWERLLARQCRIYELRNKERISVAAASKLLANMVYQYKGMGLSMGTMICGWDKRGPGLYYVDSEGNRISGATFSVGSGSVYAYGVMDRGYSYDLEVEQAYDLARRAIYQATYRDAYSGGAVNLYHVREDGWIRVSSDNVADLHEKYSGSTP

MCF7 [4] = test: Antiproliferative activity against human MCF7 cells assessed as cell viability after 48 hrs MTT assay; assay type: functional, cell-based; conditions: MCF7, 48 h
In short: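 MTT:medium (1:9) added 4 h at 37°C, formazan dissolved in DMSO, absorbance 570 nm. DMSO solvent control; triplicate; IC50 = concentration inhibiting 50% of viability.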

[5] = target: T3, Proteasome Macropain subunit MB1 (Homo sapiens, UniProt P28074); test: Inhibition of chymotrypsin-like activity 20S proteasome beta subunit 5 of human MCF7 cells using fluorogenic substrate Suc-LLVY-AMC after 1 hr by fluorescence analysis; assay type: cell-based
T3 sequence (P28074 whole entry): T2 sequence (whole entry)
In short: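 For IC50, intact MCF-7 cells treated 12 h with compounds, then lysed (sucrose/HEPES/MgCl2/EDTA, 1 mM DTT); extracts in Tris pH 7.8/MgOAc/MgCl2/KCl/DTT mix with substrate 1 h at 37 °C; AMC fluorescence ex 360/em 460 nm, normalized to BCA total protein; DMSO solvent and MG-132 positive controls.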

MCF7 [6] = test: Increase in K48-linked polyubiquitinated protein expression in human MCF7 cells at IC50 after 12 hrs by Western blot analysis; assay type: functional, cell-based
MCF7 [7] = test: Effect on 20S proteasome beta subunit 5 expression in human MCF7 cells at IC50 after 12 hrs by Western blot analysis; assay type: functional, cell-based

Row | SMILES | inhibition [1] | inhibition [2] | inhibition [3] [%] | IC50 (MCF7 [4]) [µM] | IC50 [5] [µM] | Activity (MCF7 [6]) | Activity (MCF7 [7])
1 | Cc1cccnc1NC(=O)c1ccc(NC2=C(Cl)C(=O)c3ccccc3C2=O)cc1 | inactive | 9.52% | 11.4 | 4.32 | – | – | –
2 | O=C(Nc1cccc2ccccc12)c1ccc(NC2=C(Cl)C(=O)c3ccccc3C2=O)cc1 | 4.41% | 16.7% | 16.9 | 4.8 | – | – | –
3 | CC(C)c1ccccc1NC(=O)c1ccc(NC2=C(Cl)C(=O)c3ccccc3C2=O)cc1 | inactive | 9.94% | 17.2 | 2.61 | – | – | –
4 | Cc1csc(NS(=O)(=O)c2ccc(NC3=C(Cl)C(=O)c4ccccc4C3=O)cc2)n1 | 21% | 15.4% | 24.8 | 4.23 | – | – | –
5 | O=C(Nc1cccc(Cl)c1)c1ccc(NC2=C(Cl)C(=O)c3ccccc3C2=O)cc1 | 27.6% | 11.7% | 21.6 | 16.6 | – | – | –
6 | Cc1ccnc(NC(=O)c2ccc(NC3=C(Cl)C(=O)c4ccccc4C3=O)cc2)c1 | inactive | 8.37% | 16.6 | 1.72 | – | – | –
7 | O=C(Nc1cccnc1)c1ccc(NC2=C(Cl)C(=O)c3ccccc3C2=O)cc1 | inactive | 1.2% | 16.3 | 6.04 | – | – | –
8 | CC(C)C[C@@H](C=O)NC(=O)[C@H](CC(C)C)NC(=O)[C@H](CC(C)C)NC(=O)OCc1ccccc1 (Cbz-Leu-Leu-Leu-aldehyde) | 51.4% | 18.4% | 38.2 | – | – | – | –
9 | O=C1C(Cl)=C(Nc2ccc(S(=O)(=O)N3CCOCC3)cc2)C(=O)c2ccccc21 | 2.76% | 16.2% | 10.8 | 1.84 | – | – | –
10 | Cc1csc(NC(=O)c2ccc(NC3=C(Cl)C(=O)c4ccccc4C3=O)cc2)n1 | 7.11% | 7.76% | 22.3 | 2.44 | – | – | –
11 | O=C(Nc1ccc(Cl)cn1)c1ccc(NC2=C(Cl)C(=O)c3ccccc3C2=O)cc1 | inactive | 8.55% | 19.4 | 6.19 | – | – | –
12 | COc1cccc2c1C(=O)c1c(O)c3c(c(O)c1C2=O)C[C@@](O)(C(=O)CO)C[C@@H]3O[C@H]1C[C@H](N)[C@H](O)[C@H](C)O1 [DOXORUBICIN] | – | – | – | 0.93 | – | – | –
13 | O=C(Nc1ccc(Cl)cc1)c1ccc(NC2=C(Cl)C(=O)c3ccccc3C2=O)cc1 | 1.55% | inactive | 15.8 | 4.52 | – | – | –
14 | O=C(Nc1ccccc1)c1ccc(NC2=C(Cl)C(=O)c3ccccc3C2=O)cc1 | 3.19% | 10.7% | 4.03 | 15.4 | – | – | –
15 | Cc1ccc(NC(=O)c2ccc(NC3=C(Cl)C(=O)c4ccccc4C3=O)cc2)nc1 | inactive | 7.42% | 22 | 4.16 | – | – | –
16 | O=C(Nc1nccs1)c1ccc(NC2=C(Cl)C(=O)c3ccccc3C2=O)cc1 | inactive | 3.59% | 19.6 | 3.84 | – | – | –
17 | Cc1cccc(NC(=O)c2ccc(NC3=C(Cl)C(=O)c4ccccc4C3=O)cc2)c1 | 3.39% | 15.1% | 14.6 | 14.4 | – | – | –
18 | COc1cc(NS(=O)(=O)c2ccc(NC3=C(Cl)C(=O)c4ccccc4C3=O)cc2)cc(OC)c1 | 22.7% | 12% | 20 | 2.2 | – | – | –
19 | O=C(Nc1ccncc1)c1ccc(NC2=C(Cl)C(=O)c3ccccc3C2=O)cc1 | 2.43% | 7.87% | 8.96 | 20.8 | – | – | –
20 | Cc1cc(NC(=O)c2ccc(NC3=C(Cl)C(=O)c4ccccc4C3=O)cc2)no1 | 6.55% | 8.36% | 18.9 | 10.2 | – | – | –

Now from value to molecule, other results behind:

Row | inhibition [1] | inhibition [2] | inhibition [3] [%] | IC50 (MCF7 [4]) [µM] | IC50 [5] [µM] | SMILES | Activity (MCF7 [6]) | Activity (MCF7 [7])
21 | 11.6% | inactive | 10.1 | 1.79 | – | Cc1ccc(NS(=O)(=O)c2ccc(NC3=C(Cl)C(=O)c4ccccc4C3=O)cc2)nc1 | – | –
22 | 23.8% | 10% | 22.2 | 3.37 | – | O=C1C(Cl)=C(Nc2ccc(S(=O)(=O)Nc3ccc(Br)cc3)cc2)C(=O)c2ccccc21 | – | –
23 | 22.7% | 14.1% | 26 | 2.84 | – | O=C1C(Cl)=C(Nc2ccc(S(=O)(=O)Nc3ccc([N+](=O)[O-])cc3)cc2)C(=O)c2ccccc21 | – | –
24 | 6.29% | 1.21% | 3.25 | 2.56 | – | O=C1C(Cl)=C(Nc2ccc(S(=O)(=O)Nc3ccccc3Cl)cc2)C(=O)c2ccccc21 | – | –
25 | 21.1% | 13.9% | 17.4 | 2.43 | – | CCc1ccccc1NS(=O)(=O)c1ccc(NC2=C(Cl)C(=O)c3ccccc3C2=O)cc1 | – | –
26 | 17.1% | 11.5% | 20 | 5.38 | – | CC(C)c1ccccc1NS(=O)(=O)c1ccc(NC2=C(Cl)C(=O)c3ccccc3C2=O)cc1 | – | –
27 | 30.5% | 22.8% | 35.3 | 16.1 | 33.1 | O=C(Nc1ccc([N+](=O)[O-])cc1)c1ccc(NC2=C(Cl)C(=O)c3ccccc3C2=O)cc1 | – | –
28 | 13% | 9.01% | 14.8 | 1.91 | – | Cc1cccnc1NS(=O)(=O)c1ccc(NC2=C(Cl)C(=O)c3ccccc3C2=O)cc1 | – | –
29 | 35% | 28.9% | 42.3 | 4.43 | 9.9 | O=C1C(Cl)=C(Nc2ccc(S(=O)(=O)Nc3ccc(Cl)cn3)cc2)C(=O)c2ccccc21 | Active | inactive
30 | 24.5% | 14.2% | 28.8 | 2.1 | – | O=C1C(Cl)=C(Nc2ccc(S(=O)(=O)Nc3cccc(Cl)c3)cc2)C(=O)c2ccccc21 | – | –
31 | 7.26% | 3.35% | 11.7 | 2.11 | – | Cc1ccnc(NS(=O)(=O)c2ccc(NC3=C(Cl)C(=O)c4ccccc4C3=O)cc2)c1 | – | –
32 | 21.2% | 15.4% | 18.4 | 3.32 | – | O=C1C(Cl)=C(Nc2ccc(S(=O)(=O)Nc3cccc4ccccc34)cc2)C(=O)c2ccccc21 | – | –
33 | 22.1% | 11.2% | 22.4 | 4.65 | – | O=C1C(Cl)=C(Nc2ccc(S(=O)(=O)Nc3cccnc3Cl)cc2)C(=O)c2ccccc21 | – | –
34 | 19.4% | 7.44% | 23.5 | 2.17 | – | O=C1C(Cl)=C(Nc2ccc(S(=O)(=O)Nc3cccc([N+](=O)[O-])c3)cc2)C(=O)c2ccccc21 | – | –
35 | 21.3% | 14.2% | 17.3 | 3.99 | – | O=C1C(Cl)=C(Nc2ccc(S(=O)(=O)Nc3ccccc3[N+](=O)[O-])cc2)C(=O)c2ccccc21 | – | –
36 | 29.6% | 18.8% | 36.8 | 1.96 | 12.5 | O=C1C(Cl)=C(Nc2ccc(S(=O)(=O)Nc3ccccn3)cc2)C(=O)c2ccccc21 | Active | inactive
